Results taken from ChEMBL document CHEMBL1143743, “A new class of anti-thrombosis hexahydropyrazino-[1',2':1,6]pyrido-[3,4-b]-indole-1,4-dions: design, synthesis, logK determination, and QSAR analysis” (Bioorg Med Chem, 2007).

Experiments:
[1] = system: Rattus norvegicus; test: Antithrombotic activity in Wistar rat assessed as wet thrombus weight at 0.5 umol/kg, iv; assay type: functional
Outline: (§1)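 Male Wistar rats (250–300 g) under ip pentobarbital sodium (80.0 mg/kg). Arteriovenous shunt: polyethylene tube holding a weighed 6 cm thread, filled with heparin sodium (50 IU/ml in NS), joins left jugular vein to right carotid artery. Heparin, then compound in NS (kept on ice), injected through the tube; blood flows 15 min. Thread weighed wet, then dry after 2 weeks in a desiccator.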

[2] = system: Rattus norvegicus; test: Antithrombotic activity in Wistar rat assessed as dry thrombus weight at 0.5 umol/kg, iv; assay type: functional; outline: as §1
[3] = system: Rattus norvegicus; test: Antithrombotic activity in Wistar rat assessed as wet thrombus weight at 0.5 umol/kg, po; assay type: functional
Outline: (§2)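 Compound in NS given orally to male Wistar rats (250–300 g), which were then anesthetized with ip pentobarbital sodium (80.0 mg/kg). Thirty min later the carotid artery and jugular vein were exposed. Blood ran 15 min through a polyethylene-tube shunt holding a thread. Wet thrombus weighed, then dry weight recorded after 2 weeks in a desiccator.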

[4] = system: Rattus norvegicus; test: Antithrombotic activity in Wistar rat assessed as dry thrombus weight at 0.5 umol/kg, po; assay type: functional; outline: as §2
[5] = HPLC retention, log K of the compound
[6] = system: Rattus norvegicus; test: Antithrombotic activity in Wistar rat assessed as wet thrombus weight at 5 nmol/kg, iv; assay type: functional; outline: as §1
[7] = system: Rattus norvegicus; test: Antithrombotic activity in Wistar rat assessed as wet thrombus weight at 0.5 nmol/kg, iv; assay type: functional; outline: as §1
[8] = system: Rattus norvegicus; test: Antithrombotic activity in Wistar rat assessed as dry thrombus weight at 5 nmol/kg, iv; assay type: functional; outline: as §1
[9] = system: Rattus norvegicus; test: Antithrombotic activity in Wistar rat assessed as dry thrombus weight at 0.5 nmol/kg, iv; assay type: functional; outline: as §1
[10] = system: Plasma; test: Inhibition of ADP-induced platelet aggregation in pig platelet rich plasma; assay type: functional, cell-free; conditions: Sus scrofa
Outline: (§3)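 Pig blood anticoagulated with 0.38% sodium citrate (final). PRP taken at 100 g for 10 min, PPP at 1,500 g for 10 min, platelets adjusted to 2 × 10⁸/ml with autologous PPP. Compound in NS (1–0.01 μmol/L final) added to 0.5 ml PRP. Aggregation induced with PAF (10^-7 mol/L final) or ADP (10^-5 mol/L final), followed turbidimetrically at 37 °C for 5 min. Peak height (Am%) compared with NS control; IC50 derived.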

[11] = system: Plasma; test: Inhibition of PAF-induced platelet aggregation in pig platelet rich plasma; assay type: functional, cell-free; conditions: Sus scrofa; outline: as §3
[12] = system: Rattus norvegicus; test: Antithrombotic activity in Wistar rat assessed as wet thrombus weight at […], iv; assay type: functional
[13] = system: Rattus norvegicus; test: Antithrombotic activity in Wistar rat assessed as dry thrombus weight at […], iv; assay type: functional

Row | SMILES | Activity [1] [mg] | Activity [2] [mg] | log K [5] | also measured
1 | O=C1NCC(=O)N2Cc3[nH]c4ccccc4c3C[C@@H]12 | 10.68 | 3.39 | 0.19 | Activity [3]: 11.57 mg; Activity [4]: 3.67 mg
2 | O=C1N[C@@H](Cc2ccc(O)cc2)C(=O)N2Cc3[nH]c4ccccc4c3C[C@@H]12 | 10.49 | 3.3 | 0.01 | –
3 | CCC(C)[C@@H]1NC(=O)[C@@H]2Cc3c([nH]c4ccccc34)CN2C1=O (stereo partly drawn) | 12.45 | 3.95 | 1.26 | –
4 | O=C(O)C[C@@H]1NC(=O)[C@@H]2Cc3c([nH]c4ccccc34)CN2C1=O | 12.26 | 3.89 | 0.15 | Activity [3]: 12.42 mg; Activity [4]: 3.94 mg
5 | CC(C)C[C@@H]1NC(=O)[C@@H]2Cc3c([nH]c4ccccc34)CN2C1=O | 10.4 | 3.3 | 1.32 | –
6 | C[C@@H]1NC(=O)[C@@H]2Cc3c([nH]c4ccccc34)CN2C1=O | 12.05 | 3.83 | 0.47 | –
7 | NC(=O)CC[C@@H]1NC(=O)[C@@H]2Cc3c([nH]c4ccccc34)CN2C1=O | 11.1 | 3.52 | 0.28 | –
8 | O=C(O)CC[C@@H]1NC(=O)[C@@H]2Cc3c([nH]c4ccccc34)CN2C1=O | 10.42 | 3.31 | 0.21 | –
9 | O=C1N[C@@H](Cc2ccccc2)C(=O)N2Cc3[nH]c4ccccc4c3C[C@@H]12 | 8.58 | 1.33 | 1.05 | Activity [6]: 13.3 mg; Activity [7]: 15.3 mg; Activity [8]: 2.08 mg; Activity [9]: 2.39 mg
10 | CSCC[C@@H]1NC(=O)[C@@H]2Cc3c([nH]c4ccccc34)CN2C1=O | 10.41 | 3.28 | 0.97 | –
11 | N=C(N)NCCC[C@@H]1NC(=O)[C@@H]2Cc3c([nH]c4ccccc34)CN2C1=O | 8.62 | 1.22 | -0.58 | Activity [6]: 14.52 mg; Activity [7]: 15.71 mg; Activity [8]: 2.27 mg; Activity [9]: 2.45 mg
12 | O=C1NC(CS)C(=O)N2Cc3[nH]c4ccccc4c3C[C@@H]12 (single isomer, unassigned) | 9.06 | 2.88 | 0.71 | –
13 | CC(C)[C@@H]1NC(=O)[C@@H]2Cc3c([nH]c4ccccc34)CN2C1=O | 8.19 | 1.2 | 0.97 | IC50 [10]: 112 nM; IC50 [11]: 294 nM; Activity [6]: 14.79 mg; Activity [7]: 16.88 mg; Activity [8]: 2.31 mg; Activity [9]: 2.64 mg
14 | CC(O)[C@@H]1NC(=O)[C@@H]2Cc3c([nH]c4ccccc34)CN2C1=O (stereo partly drawn) | 11.49 | 3.65 | -0.14 | –
15 | NCCCC[C@@H]1NC(=O)[C@@H]2Cc3c([nH]c4ccccc34)CN2C1=O | 12.78 | 4.06 | -0.26 | Activity [3]: 11.75 mg; Activity [4]: 3.73 mg
16 | CC(=O)Oc1ccccc1C(=O)O [ASPIRIN] | – | – | – | Activity [12]: 7.56 mg; Activity [13]: 2.4 mg
17 | O=C1N[C@@H](CO)C(=O)N2Cc3[nH]c4ccccc4c3C[C@@H]12 | 9.44 | 2.98 | -0.16 | –
18 | NC(=O)C[C@@H]1NC(=O)[C@@H]2Cc3c([nH]c4ccccc34)CN2C1=O | 9.54 | 3.03 | 0.21 | –
